The values that follow come from ChEMBL document CHEMBL1142155, “Human beta-defensins kill Candida albicans in an energy-dependent and salt-sensitive manner without causing membrane disruption” (2007).

Experiment [1] deals with Candida albicans. Kind of experiment: Induction of ATP efflux in Candida albicans CAF4-2 at 1 uM in presence of 1 mM sodium azide. Type of experiment: functional, organism-based. The gist of the method: (§1)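 10⁴ C. albicans cells given 31 μM Hst 5 or 1 μM hBD-3, with or without 2 h pretreatment in 1 mM NaN₃. Extracellular ATP read by luminometry at 0, 5, 15, 30, 45 and 60 min. Values come from per-experiment ATP standard curves, as pmol ATP per 10⁴ cells.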

For experiment [2], the system named is Candida albicans. Kind of experiment: Induction of ATP efflux in Candida albicans CAF4-2 at 1 uM. Format: functional, organism-based. The gist of the method: as §1
Experiment [3] deals with Candida albicans. Kind of experiment: Induction of membrane permeabilization in Candida albicans assessed as calcein release at 0.8 uM after 90 min. Format: functional. In a few lines:
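Early-stationary yeast washed in 10 mM NaPB, loaded at 10⁷/ml with 5 μM (final) calcein-AM for 2 h at room temperature, then washed four times; 10⁶ cells given 0.8 μM hBD-3 or 32 μM Hst 5. Fluorescence (ex 485/em 530 nm) read every 5 min for 90 min. Percent release = (I_r − I_bkg)/(I_int − I_bkg) × 100, where I_int comes from boiling 10 min. Mean ± SD of three experiments.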

Structures are written as SMILES. Activity calls are given as the source filed them. The rule behind the calls is not given here.

`CC[C@H](C)C(NC(=O)CN)C(=O)N[C@H](C(=O)N[C@@H](CC(N)=O)C(=O)N[C@H](C(=O)N[C@@H](CC(C)C)C(=O)N[C@@H](CCC(N)=O)C(=O)N[C@@H](CCCCN)C(=O)N[C@@H](Cc1ccc(O)cc1)C(=O)N[C@@H](Cc1ccc(O)cc1)C(=O)N[C@@H](CS)C(=O)N[C@@H](CCCNC(=N)N)C(=O)N[C@H](C(=O)N[C@@H](CCCNC(=N)N)C(=O)NCC(=O)NCC(=O)N[C@@H](CCCNC(=N)N)C(=O)N[C@@H](CS)C(=O)N[C@@H](C)C(=O)N[C@H](C(=O)N[C@@H](CC(C)C)C(=O)N[C@@H](CO)C(=O)N[C@@H](CS)C(=O)N[C@@H](CC(C)C)C(=O)N1CCC[C@H]1C(=O)N[C@@H](CCCCN)C(=O)N[C@@H](CCC(=O)O)C(=O)N[C@@H](CCC(=O)O)C(=O)N[C@@H](CCC(N)=O)C(=O)N[C@H](C(=O)NCC(=O)N[C@@H](CCCCN)C(=O)N[C@@H](CS)C(=O)N[C@@H](CO)C(=O)N[C@H](C(=O)N[C@@H](CCCNC(=N)N)C(=O)NCC(=O)N[C@@H](CCCNC(=N)N)C(=O)N[C@@H](CCCCN)C(=O)N[C@@H](CS)C(=O)N[C@@H](CS)C(=O)N[C@@H](CCCNC(=N)N)C(=O)N[C@@H](CCCNC(=N)N)C(=O)N[C@@H](CCCCN)C(=O)N[C@@H](CCCCN)C(=O)O)[C@@H](C)O)[C@@H](C)CC)C(C)C)C(C)C)[C@@H](C)O)[C@@H](C)CC` (stereo partly drawn): the result in the experiment on Candida albicans [1] was inactive. For the same compound, in the experiment on Candida albicans [2], the result was Active. Besides, the Activity with Candida albicans [3] is listed as 24.2%.
